GSK3 alpha inh – human GSK-3 alpha kinase inhibition; P49840; ADP-Glo luminescence, 60 min; inhibition, % at 10 µM; 320,000 tested, 0.1% active;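 active = more than half of replicates show inhibition above 20%; inconclusive = some but at most half of replicates above 20% inhibition; inactive = no replicate shows inhibition above 20%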;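 also: GST-tagged GSK-3 alpha with peptide substrate and 25 µM ATP; 0% = DMSO neutral wells and 100% = GW8510 positive control wells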
STK33 kinase inh – blocks human STK33 kinase activity; AID 2661; purified STK33, MBP phosphorylation, ADP-Glo luminescence; inhibition, % at 10 µM; 320,000 tested, 0.073% active;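 active = inhibition at or above 25%, using the most active replicate where run in duplicate; inactive = inhibition below 25%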
Hep lipid drop – hepatic lipid droplet formation modulation; AML12 mouse hepatocytes, oleate lipid droplets, BODIPY imaging; inhibition, % at 6.5 µM; 240,000 tested, 0.4% active;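 active = lipid droplet intensity inhibited by at least 50%, with more than 500 cells counted; inconclusive = wells with under 300 cells, treated as cytotoxic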
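System: AML12 hepatocytes (mouse). Probe or stimulus: oleic acid at 100 µM to induce lipid droplet formation. Times: overnight treatment with compound plus oleate. Detection: Image-based BODIPY and DAPI two-channel analysis. Evaluation: percent inhibition of filter-corrected integrated lipid droplet intensity per well.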
GSK3beta inhib – human GSK3beta kinase inhibition. P49841. GST-GSK3beta kinase, ADP-Glo luminescence, 60 min; stronger effect = lower value. activity score (negative = inhibition), % at 10 µM. 300,000 tested, 0.038% active. AID 2097;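 active = more than half of replicate wells score below -50%, meaning over 50% inhibition versus plate controls; inconclusive = some replicates but at most half score below -50%; inactive = no replicate scores below -50%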;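 also: 0% = median DMSO wells and -100% = median GW8510 positive control wells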
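Test system: GST-fused GSK3beta enzyme, cell-free | Quantity: 1.6 ng GST-GSK3beta enzyme per well | Reagent: 25 µM ATP with peptide substrate | Schedule: 60 min enzyme reaction, room temperature | Signal: Luminescent ADP-Glo measurement of ADP formed | Read-out basis: Score relative to plate controls | Control set: DMSO and 20 µM GW8510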
LANA-H2B inh – blocks KSHV LANA binding to histone H2A/H2B; Q9QR71; cell-free LANA-H2A/H2B peptide, fluorescence polarization; inhibition, % (concentration not given with the values); 320,000 tested, 0.6% active; AID 2629; in the data active = inhibition mostly above about 10%, no sharp cut-off; inactive = mostly below about 6.7%
Target sequence (Q9QR71 whole entry, looked up): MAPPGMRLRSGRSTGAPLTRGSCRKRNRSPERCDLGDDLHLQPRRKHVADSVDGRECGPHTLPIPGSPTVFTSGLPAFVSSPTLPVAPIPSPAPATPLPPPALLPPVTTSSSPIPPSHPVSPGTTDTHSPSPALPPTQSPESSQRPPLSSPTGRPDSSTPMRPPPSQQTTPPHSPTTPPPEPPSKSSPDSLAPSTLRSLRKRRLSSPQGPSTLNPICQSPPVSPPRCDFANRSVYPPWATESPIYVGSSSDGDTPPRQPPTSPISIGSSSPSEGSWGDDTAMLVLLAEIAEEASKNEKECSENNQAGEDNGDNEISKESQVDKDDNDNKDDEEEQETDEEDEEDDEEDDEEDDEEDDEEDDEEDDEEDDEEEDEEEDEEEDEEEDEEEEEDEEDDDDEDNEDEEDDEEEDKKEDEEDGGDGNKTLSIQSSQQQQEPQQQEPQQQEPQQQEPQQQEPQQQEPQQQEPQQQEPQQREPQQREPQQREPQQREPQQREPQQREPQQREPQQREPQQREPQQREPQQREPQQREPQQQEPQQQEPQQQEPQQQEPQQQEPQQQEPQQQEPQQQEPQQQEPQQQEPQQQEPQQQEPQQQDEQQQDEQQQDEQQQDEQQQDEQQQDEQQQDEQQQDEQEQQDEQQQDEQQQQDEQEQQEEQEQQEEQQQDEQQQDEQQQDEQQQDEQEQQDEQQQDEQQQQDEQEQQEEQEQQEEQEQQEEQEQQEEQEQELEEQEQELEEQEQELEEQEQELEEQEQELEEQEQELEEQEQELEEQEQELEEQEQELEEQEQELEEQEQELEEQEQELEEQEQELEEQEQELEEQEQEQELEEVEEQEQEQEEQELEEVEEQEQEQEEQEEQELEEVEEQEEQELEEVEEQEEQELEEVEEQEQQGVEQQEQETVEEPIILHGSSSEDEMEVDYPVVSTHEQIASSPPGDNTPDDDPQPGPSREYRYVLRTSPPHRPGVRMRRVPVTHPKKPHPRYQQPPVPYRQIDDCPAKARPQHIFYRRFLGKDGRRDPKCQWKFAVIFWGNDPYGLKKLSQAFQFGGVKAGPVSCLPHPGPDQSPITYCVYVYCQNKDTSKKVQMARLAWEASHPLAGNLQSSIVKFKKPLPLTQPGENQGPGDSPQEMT
TAG inh – reduces triacylglycerol accumulation in H9c2 cells; 230,000 tested, 0.66% active; Nile Red lipid (TAG) fluorescence; cells loaded with 200 µM oleic acid; inhibition, % at 12.5 µM;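 active = pattern-corrected inhibition of lipid staining of at least 50% with the nuclear-stain viability signal not falling by more than 50%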;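 also: 0% = DMSO wells and 100% = triacsin C control wells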
The depositor's hits bear a star; ? = inconclusive; / = no result given; + = active, no number. Compounds with a hit are over-represented: about 1.3% of the library has one in this group of screens.

SMILES	GSK3 alpha inh	STK33 kinase inh	Hep lipid drop	GSK3beta inhib	LANA-H2B inh	TAG inh
COc1ccc2occ(C(=O)c3cccs3)c2c1	59*	4	/	-41	1	/
O=C(CCCCCBr)N1CCC(CC2CC(c3ccc(Cl)cc3)=NO2)(C(=O)NCC2CCCCC2)CC1 (centres undefined)	-2	-2	0	1	-1	-15
Cn1c(SCC(=O)Nc2ccc(Cl)cn2)nnc1C1CC1	51*	-1	6	-30	-2	7
Cc1[nH]c(=O)[nH]c(=O)c1CSCC(=O)OCC(=O)c1ccc(Br)cc1	1	-1	7	-3	-1	/
O=C(Cc1ccc(S(=O)(=O)N2CCOCC2)s1)N1CCN(c2cccc(C(F)(F)F)c2)CC1	-2	-2	-5	0	0	3
CCCC(=O)Nc1ccc(NC(=O)c2ccccn2)cn1	1	0	/	0	39*	10
CCN(c1ccccc1)S(=O)(=O)c1ccc(OC)c(NC(=O)CN(C)C)c1	1	1	-16	-7	94*	-4
O=C(CCc1nnc(CCC2CCCCC2)o1)NCCn1cccn1	10	5	4	1	15*	11
Cc1ccc(NC(=O)c2cccc(NC3=NC4CS(=O)(=O)CC4S3)c2)cc1C (centres undefined)	1	-1	-7	0	24*	6
CC(C)Oc1ccc(C(CC(=O)O)c2ccc(F)cc2)cc1 (centres undefined)	-4	0	7	3	-4	12
O=C(O)c1ccc(N=Nc2c(O)[nH]c3ccccc23)cc1	51*	29*	-5	-1	-4	7
Oc1c(C(c2ccccn2)N2CCCCC2)cc(Cl)c2cccnc12 (centres undefined)	0	-1	-1	0	-2	87*
Cc1cc(C)c(NC(=O)c2ccoc2C)c(C)c1	-2	-1	8	-1	3	-6
CCCc1cc(=O)[nH]c(SCC(=O)N2CCc3cc(OC)c(OC)cc3C2)n1	0	2	/	/	0	1
Cc1ccc(C(=O)OCC(=O)Nc2cc(C(C)(C)C)no2)c(C)c1	5	0	/	/	12*	-11
O=C(Nc1cccc(-c2cn3cccnc3n2)c1)c1ccc(Br)o1	0	32*	/	4	2	/
Nc1nc(Nc2cccc(Cl)c2)nc(NCCO)c1[N+](=O)[O-]	73*	9	-15	-50*	2	12
Cc1c(C#N)c(O)[nH]c(=O)c1N=Nc1ccc(Cl)c(C(=O)O)c1	34	-2	-1	3	2	/
COc1ccc(NC(=S)Nc2ccc3cn[nH]c3c2)cc1	36	39*	23	-6	0	-6
Cc1csc(NC(=O)C2CC(=O)N(c3ccc4c(c3)OCCO4)C2)n1 (centres undefined)	1	0	/	/	-1	2
O=C(Oc1cccc2cccnc12)c1cccc(N2C(=O)C3C4CCC(C4)C3C2=O)c1 (centres undefined)	-1	-2	-3	3	2	/
CCC(NC(=O)c1cc(COc2ccc(F)cc2Cl)on1)c1ccncc1 (centres undefined)	/	/	1	3	/	6
Cc1cccc[n+]1C1C(c2ccccc2)C(C#N)=C(C(=C=[N-])C#N)NC1(O)C1CC1 (centres undefined)	6	2	/	2	3	/
C/C(=N\Nc1ccc(Cl)c(C(=O)O)c1)c1ccc(N2CCOCC2)cc1	9	3	-6	3	11*	/
O=C(COC(=O)c1ccccc1NS(=O)(=O)c1cccs1)NCC12CC3CC(CC(C3)C1)C2	-9	1	-12	1	3	/
SMILES	GSK3 alpha inh	STK33 kinase inh	Hep lipid drop	GSK3beta inhib	LANA-H2B inh	TAG inh
COc1ccc(-n2cnc3scc(-c4ccccc4)c3c2=O)cc1	/	1	2	-3	-3	-38
CCNC(=S)NS(=O)(=O)c1ccc(F)cc1	-1	-1	0	-1	3	-2
O=C(CNC(=O)c1ccco1)Nc1ccc(F)cc1	-2	5	7	-25	2	4
NC(=O)C1CCN(S(=O)(=O)Cc2ccccc2Cl)CC1	0	-1	6	0	5	-7
Cc1ccc2oc(C(=O)NCc3ccc(S(N)(=O)=O)cc3)cc(=O)c2c1	-2	-1	-5	-5	0	/
COc1ccc(C(=O)COC(=O)C(CCSC)NS(=O)(=O)c2ccc(Cl)cc2)cc1 (centres undefined)	-1	-1	-5	2	176*	/
Cc1cc(=O)[nH]c(NN=C2CCCCC2C)n1 (centres undefined)	/	/	/	/	/	16
CN(C)C(=O)CN1CCN(c2nc3nonc3nc2N2CCCCC2)CC1	0	0	3	-4	3	-7
CC(=O)Oc1ccc(N(C(C)=O)S(=O)(=O)c2cccs2)cc1	-3	0	0	6	-6	/
C[C@]12CC[C@@H]3c4ccc(O)cc4C(=O)C[C@H]3[C@@H]1CC[C@@H]2O	8	1	15	-10	3.5*	-6
CC1(C)CC(=O)c2cnc(NC3CC3)nc2C1	0	0	-6	-5	18*	/
COc1ccc(C(=O)C2CCCN(Cc3cc(C)c(O)c(C)c3)C2)c(OC)c1 (centres undefined)	0	1	-17	2	3	/
COc1ccc(S(=O)(=O)N2CCC(Nc3ccccc3Cl)CC2)cc1	0	-1	-24	-2	38*	5
COc1ccc(C(=O)Nc2nnc(S(=O)(=O)Cc3ccc(F)cc3)s2)cc1	-3	0	-4	3	18*	/
COc1ccccc1C1/C(=C(/O)c2ccccc2)C(=O)C(=O)N1CCO (centres undefined)	-2	-2	/	4	3	/
COC(=O)Nc1ccc(OCC(=O)N2CCOCC2)cc1	2	-1	4	3	8	/
CC(=O)N1N=C(c2cccs2)CC1c1ccc(Br)cc1 (centres undefined)	0	-1	3	2	6	/
Cc1ccc(S(=O)(=O)CCSc2n[nH]c(=O)n2-c2ccc3c(c2)OCCO3)cc1	77*	1	0	-29	2	23
Cc1ccnc(NC(=O)CCC(=O)N(CC(=O)NCc2ccccc2)Cc2cccs2)c1	51*	0	-6	-23	-13	17
CCOC(=O)c1sc2nc3c(SCC(=O)O)cc(C(=O)c4cc(F)ccc4O)cn3c(=O)c2c1C	0	1	10	1	22*	/
c1cn2cc(-c3ccc(CN4CCOCC4)cc3)ccc2n1	/	/	/	/	/	-7
Cc1ccccc1NC(=O)N1c2ccccc2CC1C (centres undefined)	3	3	-8	-2	54*	/

Assay outcomes (PubChem BioAssay)
